From ChEMBL document CHEMBL4354865 (J Med Chem, 2020)

Legend:
[1] = Cytotoxicity against human A375 cells assessed as cell viability at 1 uM measured after 48 hrs by MTT assay relative to control; format: cell-based, A-375; details: read-out: Activity
Outline: (§1)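 A375 cells, unstimulated or stimulated with recombinant human IFN-γ, were left untreated or treated with 1 µM compound for 48 h. L-Kyn was measured by HPLC and cell viability was assessed.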

[2] = target: T1, Indoleamine 2,3-dioxygenase 1 (Homo sapiens, UniProt P14902); experiment: Inhibition of IDO1 in IFNgamma-stimulated human A375 cells assessed as reduction in L-Kyn level measured after 48 hrs by HPLC analysis
Target sequence in this assay (P14902 whole entry): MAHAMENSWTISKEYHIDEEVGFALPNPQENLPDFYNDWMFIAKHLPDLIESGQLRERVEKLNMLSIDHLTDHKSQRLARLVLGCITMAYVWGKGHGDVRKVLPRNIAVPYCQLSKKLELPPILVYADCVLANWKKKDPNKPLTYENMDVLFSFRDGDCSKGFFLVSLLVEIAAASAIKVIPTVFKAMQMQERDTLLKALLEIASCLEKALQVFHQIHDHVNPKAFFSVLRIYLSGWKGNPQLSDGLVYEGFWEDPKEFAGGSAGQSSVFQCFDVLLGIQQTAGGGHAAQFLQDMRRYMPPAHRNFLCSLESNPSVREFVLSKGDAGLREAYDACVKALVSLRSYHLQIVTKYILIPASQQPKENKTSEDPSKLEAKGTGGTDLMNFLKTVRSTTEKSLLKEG

[3] = target: T1, Indoleamine 2,3-dioxygenase 1; experiment: Inhibition of IDO1 in IFNgamma-stimulated human A375 cells assessed as reduction in L-Kyn level at 1 uM measured after 48 hrs by HPLC analysis relative to control; outline: as §1
Target sequence in this assay (P14902 whole entry, looked up): as the sequence (P14902 whole entry) above

| SMILES | IC50 [2] [nM] | inhibition [3] [%] | viability at 48 h, 1 µM [1] [%] |
| --- | --- | --- | --- |
| Cc1ccc2[nH]c(C(=O)NCc3cccc(Cn4cnc5ccccc54)c3)cc2c1 | 636 | 90 | 99 |
| O=C(Cc1ccc2c(c1)OCO2)NCc1cccc(Cn2cnc3ccccc32)c1 | – | 5 | 96 |
| O=C(CCN1CCOCC1)NCc1cccc(Cn2cnc3ccccc32)c1 | – | 0 | 100 |
| N#Cc1ccc(C(=O)NCc2cccc(Cn3cnc4ccccc43)c2)cc1F | – | 32 | 100 |
| CC(=O)NCC(=O)NCc1cccc(Cn2cnc3ccccc32)c1 | – | 0 | 100 |
| Cc1cc(C(=O)NCc2cccc(Cn3cnc4ccccc43)c2)ccc1C#N | – | 44 | 94 |
| COc1ccc2[nH]c(C(=O)NCc3cccc(Cn4cnc5ccccc54)c3)cc2c1 | – | – | 55 |
| NCCCC(=O)NCc1cccc(Cn2cnc3ccccc32)c1 | – | 0 | 100 |
| O=C(NCc1cccc(Cn2ccc3ccccc32)c1)c1cc(Br)c[nH]1 | – | 0 | 100 |
| O=C(OCc1cccc(Cn2cnc3ccccc32)c1)c1cc(Br)c[nH]1 | – | 0 | 100 |
| O=C(NCc1cccc(Cn2cnc3ccccc32)c1)c1cc2cc(O)ccc2[nH]1 | 781 | 71 | 99 |
| N#Cc1ccc(C(=O)NCc2cccc(Cn3cnc4ccccc43)c2)c(F)c1 | – | 37 | 99 |

Second part, led by results:

| IC50 [2] [nM] | inhibition [3] [%] | SMILES | viability at 48 h, 1 µM [1] [%] |
| --- | --- | --- | --- |
| – | 77 | O=C(NCc1cccc(Cn2cnc3ccccc32)c1)c1cc2ccccc2s1 | 88 |
| 134 | 98 | O=C(NCc1cccc(Cn2cnc3ccccc32)c1)c1ccc(Br)cc1 | 96 |
| – | 72 | O=C(NCc1cccc(Cn2cnc3ccccc32)c1)c1ccc[nH]1 | 94 |
| – | 13 | O=C(CNC(=O)c1ccccc1)NCc1cccc(Cn2cnc3ccccc32)c1 | 99 |
| 477 | 99 | O=C(NCc1cccc(Cn2cnc3ccccc32)c1)c1ccc(Cl)cc1 | 96 |
| – | 81 | O=C(NCc1cccc(Cn2cnc3ccccc32)c1)c1ccc(C(F)(F)F)cc1 | 97 |
| – | 62 | O=C(NCc1cccc(Cn2cnc3ccccc32)c1)c1cccs1 | 98 |
| 413 | 91 | O=C(NCc1cccc(Cn2cnc3ccccc32)c1)c1cc2ccccc2o1 | 100 |
| 407 | 83 | O=C(NCc1cccc(Cn2cnc3ccccc32)c1)c1nc2ccccc2[nH]1 | 100 |
| 961 | 88 | O=C(NCc1cccc(Cn2cnc3ccccc32)c1)c1ccc(F)cc1 | 89 |
| – | 25 | O=C(NCc1cccc(Cn2cnc3ccccc32)c1)c1ccco1 | 100 |
| 327 | 88 | Cc1ccc(C(=O)NCc2cccc(Cn3cnc4ccccc43)c2)cc1 | 94 |
| – | 32 | O=C(NCc1cccc(Cn2cnc3ccccc32)c1)c1ccccc1 | 98 |
